The record followed here is ChEMBL document CHEMBL1144886, “Structure-based design, synthesis, and antimicrobial activity of indazole-derived SAH/MTA nucleosidase inhibitors” (J Med Chem, 2003).

Assay [1] deals with 5'-methylthioadenosine/S-adenosylhomocysteine nucleosidase (Escherichia coli O157:H7, UniProt P0AF14). The assay can be described thus: Inhibition of Escherichia coli S-adenosyl homocysteine/methylthioadenosine nucleosidase (MTA/SAH nucleosidase). The essentials: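 Recombinant His-tagged E. coli enzyme (IPTG-induced in E. coli, IMAC-purified), 50 pM, incubated 10 min at room temperature with 2.5 μM MTA and inhibitor at 0.005–100 μM; 200 μL final volume. Reaction stopped with TFA. Remaining MTA quantified by RP-HPLC (C8) peak integration, and turnover plotted for IC50. Ki derived using Km 1.0 μM for MTA.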

The subject of a further assay is Streptococcus pneumoniae. The assay is described as follows: Minimum inhibitory concentration against Streptococcus pneumoniae. It counts as functional.
The next assay has as its system Streptococcus pyogenes. The assay is described as follows: Minimum inhibitory concentration against Streptococcus pyogenes. It counts as functional.
The test system of another assay is Neisseria meningitidis. The assay is described as follows: Minimum inhibitory concentration against Neisseria meningitidis. It counts as functional.

Each structure is given as a SMILES string. ≈ marks a conversion by molar mass, not a printed value.

Chain of 5'-methylthioadenosine/S-adenosylhomocysteine nucleosidase (P0AF14 whole entry): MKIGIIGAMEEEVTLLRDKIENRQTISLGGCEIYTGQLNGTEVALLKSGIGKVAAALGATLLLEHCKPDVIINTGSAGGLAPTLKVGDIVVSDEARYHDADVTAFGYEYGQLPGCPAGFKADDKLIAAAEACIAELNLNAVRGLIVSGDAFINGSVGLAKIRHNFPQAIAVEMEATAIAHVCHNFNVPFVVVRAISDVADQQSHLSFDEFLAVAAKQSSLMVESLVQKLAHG

Take `CC(C)CNc1cc(NS(=O)(=O)c2cccc(-c3cccc(CCO)c3)c2)cc2c(Cl)[nH]nc12`: the Ki in assay [1] is 25 nM.

In assay [1], `Cc1n[nH]c2ccc(NS(=O)(=O)c3ccc(Cl)cc3)cc12` yielded a Ki of 4000 nM.

For `CN(C)c1cccc2c(S(=O)(=O)Nc3ccc4c[nH]nc4c3)cccc12`, the inhibition constant Ki in assay [1] turned out to be 1000 nM.

Consider `Cc1n[nH]c2c(NCC(C)C)cc(NS(=O)(=O)c3cccc(-c4ccccc4)c3)cc12`, for which the inhibitory constant (Ki) in assay [1] amounted to 498 nM.

For the compound `Cc1nccc(-c2cccc(S(=O)(=O)Nc3cc(NCC(C)C)c4[nH]nc(C)c4c3)c2)n1`, the Ki in assay [1] worked out at 191 nM.

For the compound `O=S(=O)(Nc1cc(NCc2ccccc2)c2[nH]nc(Cl)c2c1)c1ccc(Cl)cc1`, the Ki in assay [1] was 1800 nM.

In assay [1], `Cc1nccc(-c2cccc(S(=O)(=O)Nc3cc(NCC(C)C)c4n[nH]c(Cl)c4c3)c2)n1` yielded a Ki of 36 nM.

Turning to `CN(C)c1cccc2c(S(=O)(=O)Nc3ccc4[nH]ncc4c3)cccc12`, in assay [1], the Ki was 2800 nM.

For the compound `CSc1cccc(-c2cccc(S(=O)(=O)Nc3cc(NCC(C)C)c4[nH]nc(Cl)c4c3)c2)c1`, the inhibition constant Ki in assay [1] was 17 nM.

Regarding `Cc1cc(-c2cccc(S(=O)(=O)Nc3cc(NCC(C)C)c4n[nH]c(Cl)c4c3)c2)ccc1Cl`, the MIC with Streptococcus pneumoniae, against Streptococcus pyogenes and in the assay on Neisseria meningitidis was 7.5 µM (≈ 3.78 µg/mL) in each case. Also, the Ki in assay [1] is 3.9 nM.

On to `Cc1cc(-c2cccc(S(=O)(=O)Nc3cc(NCC(C)C)c4n[nH]c(Cl)c4c3)c2)ccc1F`, for which the inhibitory constant (Ki) in assay [1] was determined as 14.6 nM.

For the compound `CC(C)CNc1cc(NS(=O)(=O)c2cccc(-c3ccc(Cl)c(Cl)c3)c2)cc2c(Cl)[nH]nc12`, the results for the minimum inhibitory concentration (MIC) against Streptococcus pneumoniae, against Streptococcus pyogenes and against Neisseria meningitidis were 7.5 µM (≈ 3.93 µg/mL), 7.5 µM (≈ 3.93 µg/mL) and 1.88 µM (≈ 0.982 µg/mL), respectively. In assay [1], this compound came in with a Ki of 1.6 nM.

Turning to `O=S(=O)(Nc1cc(NCCc2ccccc2)c2[nH]nc(Cl)c2c1)c1ccc(Cl)cc1`, in assay [1], the affinity corresponds to a Ki of 2300 nM.

As for `O=S(=O)(Nc1cc(NCC2CC2)c2[nH]nc(Cl)c2c1)c1ccc(Cl)cc1`, affinity in assay [1] was put at a Ki of 500 nM.

Consider `CC(C)CNc1cc(NS(=O)(=O)c2cccc(-c3ccncc3)c2)cc2c(Cl)[nH]nc12`, for which the MIC against Streptococcus pyogenes is > 20 µM; against Neisseria meningitidis it was 10 µM (≈ 4.56 µg/mL). In assay [1], this compound displayed a Ki of 52 nM.

As for `Cc1cccc(-c2cccc(S(=O)(=O)Nc3cc(NCC(C)C)c4n[nH]c(Cl)c4c3)c2)c1`, the affinity in assay [1], expressed as Ki, was 36 nM.

Regarding `CC(C)CNc1cc(NS(=O)(=O)c2cccc(-c3ccc(Cl)cc3)c2)cc2c(Cl)[nH]nc12`, the MIC against Streptococcus pneumoniae turned out to be 2.5 µM (≈ 1.22 µg/mL); in the assay with Streptococcus pyogenes, 1.25 µM (≈ 0.612 µg/mL); against Neisseria meningitidis it was 2.5 µM (≈ 1.22 µg/mL). This compound displayed an inhibition constant (Ki) in assay [1] of 12.5 nM.

As for `CC(C)CNc1cc(NS(=O)(=O)c2cccc(-c3cnc4ccccc4c3)c2)cc2c(Cl)[nH]nc12`, in assay [1], affinity was put at a Ki of 10.8 nM.

For `CCNc1cc(NS(=O)(=O)c2ccc(Cl)cc2)cc2c(Cl)[nH]nc12`, the Ki in assay [1] was determined as 2700 nM.

`CC(C)(C)CCNc1cc(NS(=O)(=O)c2ccc(Cl)cc2)cc2c(Cl)[nH]nc12` came in with a Ki in assay [1] of 6500 nM.

`Cc1n[nH]c2c(NCC(C)C)cc(NS(=O)(=O)c3cccc(-c4ccncc4)c3)cc12`: the affinity in assay [1], expressed as Ki, was 240 nM.

In the case of `Cc1n[nH]c2c(NCC(C)C)cc(NS(=O)(=O)c3cccc(-c4cccc(C(F)(F)F)c4)c3)cc12`, the minimal inhibitory concentration (MIC) is > 20 µM in the assay on Streptococcus pyogenes and 20 µM (≈ 10.1 µg/mL) in the assay on Neisseria meningitidis. Moreover, the affinity in assay [1] corresponds to a Ki of 20 nM.

`CC(C)CNc1cc(NS(=O)(=O)c2cccc(-c3ccccc3)c2)cc2c(Cl)[nH]nc12`: the MIC with Streptococcus pyogenes is > 20 µM; against Neisseria meningitidis, 2.5 µM (≈ 1.14 µg/mL). The compound further registered an inhibitory constant (Ki) in assay [1] of 94 nM.

With `CC(C)CNc1cc(NS(=O)(=O)c2cccc(-c3ccc(F)c(F)c3)c2)cc2c(Cl)[nH]nc12`, the affinity in assay [1] corresponds to a Ki of 8.1 nM.

As for `CC(=O)Nc1cc(NS(=O)(=O)c2ccc(Cl)cc2)cc2c(Cl)[nH]nc12`, the MIC in the assay on Streptococcus pneumoniae amounted to 5 µM (≈ 2 µg/mL); against Streptococcus pyogenes it was 7.5 µM (≈ 2.99 µg/mL); against Neisseria meningitidis, 5 µM (≈ 2 µg/mL). In assay [1], this compound gave a Ki of 11000 nM.

In turn, `CN(C)c1cccc2c(S(=O)(=O)Nc3ccc4[nH]nc(Cl)c4c3)cccc12` showed a Ki in assay [1] of 22000 nM.

Turning to `Cc1cc(-c2cccc(S(=O)(=O)Nc3cc(NCC(C)C)c4n[nH]c(Cl)c4c3)c2)ccn1`, in assay [1], affinity was put at a Ki of 28.5 nM.

With `CCc1cccc(-c2cccc(S(=O)(=O)Nc3cc(NCC(C)C)c4[nH]nc(C)c4c3)c2)c1`, the Ki in assay [1] came out at 125 nM.

Turning to `Cc1cccc(-c2cccc(S(=O)(=O)Nc3cc(NCC(C)C)c4[nH]nc(C)c4c3)c2)c1`, the MIC in the assay with Streptococcus pyogenes is > 20 µM; with Neisseria meningitidis, 20 µM (≈ 8.97 µg/mL). For the same compound, the inhibition constant (Ki) in assay [1] was 100 nM.

`Cc1n[nH]c2ccc(NS(=O)(=O)c3cccc4c(N(C)C)cccc34)cc12` returned a Ki in assay [1] of 64000 nM.

`O=S(=O)(Nc1ccc2[nH]nc(Cl)c2c1)c1ccc(Cl)cc1` yielded a Ki in assay [1] of 5200 nM.

As to `CC(C)CNc1cc(NS(=O)(=O)c2ccc(Cl)cc2)cc2c(Cl)[nH]nc12`, the minimal inhibitory concentration (MIC) is > 20 µM against Streptococcus pyogenes and 5 µM (≈ 2.07 µg/mL) in the assay with Neisseria meningitidis. The compound further registered an inhibition constant Ki in assay [1] of 760 nM.

With `CC(C)CNc1cc(NS(=O)(=O)c2cccc(-c3ccc(F)c(Cl)c3)c2)cc2c(Cl)[nH]nc12`, the values for the minimal inhibitory concentration (MIC) with Streptococcus pneumoniae, with Streptococcus pyogenes and in the assay with Neisseria meningitidis were 3.75 µM (≈ 1.9 µg/mL), 3.75 µM (≈ 1.9 µg/mL) and 1.88 µM (≈ 0.951 µg/mL), respectively. The compound further showed a Ki in assay [1] of 3.4 nM.

In assay [1], `CC(C)CNc1cc(NS(=O)(=O)c2cccc(-c3cccc(C(F)(F)F)c3)c2)cc2c(Cl)[nH]nc12` displayed a Ki of 11 nM.

`CC(C)=CCNc1cc(NS(=O)(=O)c2ccc(Cl)cc2)cc2c(Cl)[nH]nc12` registered an inhibition constant (Ki) in assay [1] of 2200 nM.

In the case of `CC(C)CNc1cc(NS(=O)(=O)c2cccc(-c3ccc(C(F)(F)F)cc3)c2)cc2c(Cl)[nH]nc12`, the minimum inhibitory concentration (MIC) with Streptococcus pyogenes was > 20 µM; against Neisseria meningitidis it was 5 µM (≈ 2.61 µg/mL). This compound gave a Ki in assay [1] of 13 nM.

In assay [1], `CC(C)CCNc1cc(NS(=O)(=O)c2ccc(Cl)cc2)cc2c(Cl)[nH]nc12` displayed an inhibitory constant (Ki) of 4900 nM.

Regarding `O=S(=O)(Nc1ccc2c[nH]nc2c1)c1ccc(Cl)cc1`, the inhibition constant (Ki) in assay [1] worked out at 17000 nM.

As to `CC(C)(C)CNc1cc(NS(=O)(=O)c2ccc(Cl)cc2)cc2c(Cl)[nH]nc12`, the affinity in assay [1] corresponds to a Ki of 1200 nM.

Take `O=S(=O)(Nc1ccc2[nH]ncc2c1)c1ccc(Cl)cc1`: the affinity in assay [1] corresponds to a Ki of 27000 nM.
